Test results from ChEMBL document CHEMBL2331528, “Design and synthesis of bicyclic pyrazinone and pyrimidinone amides as potent TF-FVIIa inhibitors” (Bioorg Med Chem Lett, 2013).

Experiments:
Prothrombin = Prothrombin (Homo sapiens, UniProt P00734); assay: Inhibition of thrombin (unknown origin) by chromogenic substrate assay
Procedure, shortened: (§1)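 Ki from chromogenic substrate assays at 25 °C; n = 2.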

[1] = molecular target: Coagulation factor VII/tissue factor (Homo sapiens, UniProt P08709); assay: Inhibition of tissue factor-factor 7a (unknown origin) interaction by chromogenic substrate assay; type: protein-complex assay; procedure, shortened: as §1
Sequence of Coagulation factor VII/tissue factor (P08709 61-212 limits assumed): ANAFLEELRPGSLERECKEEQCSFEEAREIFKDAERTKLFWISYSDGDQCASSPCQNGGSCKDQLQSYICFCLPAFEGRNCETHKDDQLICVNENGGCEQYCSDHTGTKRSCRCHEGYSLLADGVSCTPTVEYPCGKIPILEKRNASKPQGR
Sequence of Coagulation factor VII/tissue factor (P08709 213-466 limits assumed): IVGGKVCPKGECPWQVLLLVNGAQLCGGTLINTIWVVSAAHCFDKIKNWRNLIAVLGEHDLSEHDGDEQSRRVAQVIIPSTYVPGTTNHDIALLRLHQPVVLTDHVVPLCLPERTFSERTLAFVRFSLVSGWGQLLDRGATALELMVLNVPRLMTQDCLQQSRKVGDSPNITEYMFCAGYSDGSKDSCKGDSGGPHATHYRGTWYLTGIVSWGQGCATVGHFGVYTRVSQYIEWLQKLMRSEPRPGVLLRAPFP
Sequence of Coagulation factor VII/tissue factor (P13726 33-295 partner limits assumed): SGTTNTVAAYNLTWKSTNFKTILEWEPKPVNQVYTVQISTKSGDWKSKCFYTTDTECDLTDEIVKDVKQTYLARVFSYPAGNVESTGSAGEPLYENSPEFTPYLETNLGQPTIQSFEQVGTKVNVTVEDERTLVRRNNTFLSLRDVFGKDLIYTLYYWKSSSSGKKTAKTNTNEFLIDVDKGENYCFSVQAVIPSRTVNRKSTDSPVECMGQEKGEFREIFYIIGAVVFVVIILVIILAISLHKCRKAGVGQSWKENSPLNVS

Coagulation factor X = Coagulation factor X (Homo sapiens, UniProt P00742); assay: Inhibition of factor-10a (unknown origin) by chromogenic substrate assay; procedure, shortened: as §1
Sequence of Coagulation factor X (P00742 41-179 limits assumed): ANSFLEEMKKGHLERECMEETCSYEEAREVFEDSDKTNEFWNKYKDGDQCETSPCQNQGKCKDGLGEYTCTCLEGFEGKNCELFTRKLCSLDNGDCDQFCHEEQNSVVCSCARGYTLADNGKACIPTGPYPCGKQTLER
Sequence of Coagulation factor X (P00742 235-488 limits assumed): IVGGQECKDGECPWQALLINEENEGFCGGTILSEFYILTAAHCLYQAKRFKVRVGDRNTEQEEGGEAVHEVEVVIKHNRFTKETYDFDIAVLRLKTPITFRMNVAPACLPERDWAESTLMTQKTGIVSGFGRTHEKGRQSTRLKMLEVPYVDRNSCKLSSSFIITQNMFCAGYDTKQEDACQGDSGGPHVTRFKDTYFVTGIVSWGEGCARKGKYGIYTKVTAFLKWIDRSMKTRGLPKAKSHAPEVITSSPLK

Homo sapiens [2] = species: Homo sapiens; assay: Selectivity ratio of Ki for thrombin (unknown origin) to Ki for tissue factor-factor 7a (unknown origin) interaction
Homo sapiens [3] = species: Homo sapiens; assay: Selectivity ratio of Ki for factor-9a (unknown origin) to Ki for tissue factor-factor 7a (unknown origin) interaction
Plasma [4] = assay: Anticoagulant activity in factor 7 deficient human plasma assessed as concentration required to prothrombin time; type: functional
Homo sapiens [5] = species: Homo sapiens; assay: Selectivity ratio of Ki for factor-11a (unknown origin) to Ki for tissue factor-factor 7a (unknown origin) interaction
Homo sapiens [6] = species: Homo sapiens; assay: Selectivity ratio of Ki for plasma kallikrein (unknown origin) to Ki for tissue factor-factor 7a (unknown origin) interaction
Plasma [7] = assay: Fraction unbound in human plasma; type: ADME, cell-free
Homo sapiens [8] = species: Homo sapiens; assay: Selectivity ratio of Ki for factor-10a (unknown origin) to Ki for tissue factor-factor 7a (unknown origin) interaction
Homo sapiens [9] = species: Homo sapiens; assay: Selectivity ratio of Ki for trypsin (unknown origin) to Ki for tissue factor-factor 7a (unknown origin) interaction

CNc1nc(Cl)c2n(c1=O)[C@H](C(=O)NCc1ccc(C(=N)N)cc1)CC2(C)C
Ki (Prothrombin): 230 nM
Ki [1]: 24 nM
Ki (Coagulation factor X): > 15000 nM

CNC(=O)[C@]1(C)C[C@@H](C(=O)NCc2ccc(C(=N)N)cc2)n2c1c(Cl)nc(NC1CCC1)c2=O
Ki (Prothrombin): > 15000 nM
Ki [1]: 2100 nM
Ki (Coagulation factor X): 1100 nM

CC1(C)C[C@@H](C(=O)NCc2ccc(C(=N)N)cc2)n2c1c(Cl)nc(NC1CCCC1)c2=O
Ki (Prothrombin): 160 nM
Ki [1]: 60 nM
Ki (Coagulation factor X): > 15000 nM

CCC1(CC)C[C@@H](C(=O)NCc2ccc(CN)cc2)n2c1c(Cl)nc(NC1CCC1)c2=O
Ki [1]: 300 nM

CC1(C)C[C@@H](C(=O)NCc2ccc(C(=N)N)cc2)n2c1c(Cl)nc(NC1(CO)CCCC1)c2=O
Ki (Prothrombin): 380 nM
Ki [1]: 70 nM
Ki (Coagulation factor X): > 15000 nM

CCC[C@]1(C)C[C@@H](C(=O)NCc2ccc(C(=N)N)cc2)n2c1c(Cl)nc(NC1CCC1)c2=O
Ki (Prothrombin): 36 nM
Ki [1]: 23 nM
Ki (Coagulation factor X): 1000 nM

CC(C)CNc1nc(Cl)c2n(c1=O)[C@H](C(=O)NCc1ccc(C(=N)N)cc1)CC2(C)C
Ki (Prothrombin): 220 nM
Ki [1]: 43 nM
Ki (Coagulation factor X): > 15000 nM

C[C@@]1(CO)C[C@@H](C(=O)NCc2ccc(C(=N)N)cc2)n2c1c(Cl)nc(NC1CCC1)c2=O
Ki (Prothrombin): > 15000 nM
Ki [1]: 72 nM
Ki (Coagulation factor X): > 15000 nM

CC1(C)C[C@@H](C(=O)NCc2ccc(C(=N)N)cc2)n2c1c(Cl)nc(NC1CCC1)c2=O
Ki (Prothrombin): 200 nM
Ki [1]: 23 nM
Ki (Coagulation factor X): > 15000 nM

CCC[C@@]1(C)C[C@@H](C(=O)NCc2ccc(C(=N)N)cc2)n2c1c(Cl)nc(NC1CCC1)c2=O
Ki (Prothrombin): 110 nM
Ki [1]: 21 nM
Ki (Coagulation factor X): 2200 nM

CCC1(CC)C[C@@H](C(=O)NCc2ccc3c(N)noc3c2)n2c1c(Cl)nc(NC1CCC1)c2=O
Ki [1]: 1900 nM

Cc1ccc(CNc2nc(Cl)c3n(c2=O)[C@H](C(=O)NCc2ccc(C(=N)N)cc2)CC3(C)C)o1
Ki [1]: 190 nM

CC1(C)C[C@@H](C(=O)NCc2ccc(C(=N)N)cc2)n2c1c(Cl)nc(NC1CC1)c2=O
Ki (Prothrombin): 360 nM
Ki [1]: 37 nM
Ki (Coagulation factor X): > 15000 nM

CC(C)(C)OC(=O)CNc1nc(Cl)c2n(c1=O)[C@H](C(=O)NCc1ccc(C(=N)N)cc1)CC2(C)C
Ki (Prothrombin): 32 nM
Ki [1]: 132 nM

CC1(C)C[C@@H](C(=O)NCc2ccc(C(=N)N)cc2)n2c1c(Cl)nc(NCC1CCCCC1)c2=O
Ki (Prothrombin): 220 nM
Ki [1]: 76 nM
Ki (Coagulation factor X): > 15000 nM

N=C(N)c1ccc(CNC(=O)[C@@H]2CCc3c(Cl)nc(NC4CCC4)c(=O)n32)cc1
Ki (Prothrombin): 35 nM
Ki [1]: 30 nM
Ki (Coagulation factor X): > 15000 nM

C=CC[C@]1(C)C[C@@H](C(=O)NCc2ccc(C(=N)N)cc2)n2c1c(Cl)nc(NC1CCC1)c2=O
Ki (Prothrombin): 220 nM
Ki [1]: 5.8 nM
Ki (Coagulation factor X): 650 nM

CCC1(CC)C[C@@H](C(=O)NCc2ccc3c(N)nccc3c2)n2c1c(Cl)nc(NC1CCC1)c2=O
Ki [1]: 360 nM

CCCNc1cnc2n(c1=O)[C@H](C(=O)NCc1ccc(C(=N)N)cc1)C[C@@]2(C)CC
Ki (Prothrombin): 2100 nM
Ki [1]: 150 nM
Ki (Coagulation factor X): > 15000 nM

CCCNc1cnc2n(c1=O)[C@H](C(=O)NCc1ccc(C(=N)N)cc1)CC2(C)C
Ki (Prothrombin): 1800 nM
Ki [1]: 290 nM
Ki (Coagulation factor X): > 15000 nM

COCC(C)Nc1nc(Cl)c2n(c1=O)[C@H](C(=O)NCc1ccc(C(=N)N)cc1)CC2(C)C (stereo partly specified)
Ki [1]: 130 nM

CCCC1(CCC)C[C@@H](C(=O)NCc2ccc(C(=N)N)cc2)n2c1c(Cl)nc(NC1CCC1)c2=O
Ki (Prothrombin): 170 nM
Ki [1]: 28 nM
Ki (Coagulation factor X): 550 nM

CCC1(CC)C[C@@H](C(=O)NCc2ccc(C(=N)N)cc2)n2c1c(Cl)nc(NC1CCC1)c2=O
Ratio Ki (Homo sapiens [2]): 30
Ki (Prothrombin): 210 nM
Ratio Ki (Homo sapiens [3]): > 160
Ki [1]: 7.3 nM
Activity (Plasma [4]): 5.6 µM
Ratio Ki (Homo sapiens [5]): > 160
Ki (Coagulation factor X): 3300 nM
Ratio Ki (Homo sapiens [6]): < 3
Cp(f) (Plasma [7]): 6.8%
Ratio Ki (Homo sapiens [8]): > 160
Ratio Ki (Homo sapiens [9]): < 3

CCCNc1cnc2n(c1=O)[C@H](C(=O)NCc1ccc(C(=N)N)cc1)CC2(CCC)CCC
Ki (Prothrombin): 1200 nM
Ki [1]: 620 nM
Ki (Coagulation factor X): 3600 nM

CC(C)(C)Nc1nc(Cl)c2n(c1=O)[C@H](C(=O)NCc1ccc(C(=N)N)cc1)CC2(C)C
Ki (Prothrombin): 220 nM
Ki [1]: 68 nM
Ki (Coagulation factor X): 2800 nM

CC(Nc1nc(Cl)c2n(c1=O)[C@H](C(=O)NCc1ccc(C(=N)N)cc1)CC2(C)C)C(C)(C)C (stereo partly specified)
Ki [1]: 84 nM

CC(C)Nc1nc(Cl)c2n(c1=O)[C@H](C(=O)NCc1ccc(C(=N)N)cc1)CC2(C)C
Ki (Prothrombin): 130 nM
Ki [1]: 17 nM
Ki (Coagulation factor X): > 15000 nM

CCNc1nc(Cl)c2n(c1=O)[C@H](C(=O)NCc1ccc(C(=N)N)cc1)CC2(C)C
Ki (Prothrombin): 260 nM
Ki [1]: 19 nM
Ki (Coagulation factor X): > 15000 nM

CCCNc1cnc2n(c1=O)[C@H](C(=O)NCc1ccc(C(=N)N)cc1)CC2
Ki (Prothrombin): 150 nM
Ki [1]: 186 nM
Ki (Coagulation factor X): > 15000 nM

C[C@@]1(C(=O)NCc2ccccc2)C[C@@H](C(=O)NCc2ccc(C(=N)N)cc2)n2c1c(Cl)nc(NC1CCC1)c2=O
Ki (Prothrombin): > 15000 nM
Ki [1]: 560 nM
Ki (Coagulation factor X): 3700 nM

CCCNc1cnc2n(c1=O)[C@H](C(=O)NCc1ccc(C(=N)N)cc1)CC2(CC)CC
Ki (Prothrombin): 5200 nM
Ki [1]: 75 nM
Ki (Coagulation factor X): 12000 nM

N=C(N)c1ccc(CNC(=O)[C@@H]2CC3(CCCC3)c3c(Cl)nc(NC4CCC4)c(=O)n32)cc1
Ki (Prothrombin): 78 nM
Ki [1]: 99 nM
Ki (Coagulation factor X): > 15000 nM
